Bioassay records as filed in PubChem.
The list is not random: actives were taken first. Their share in the collection is about 1.7%.
STEP block – inhibitors of human striatal-enriched phosphatase STEP. P54829. recombinant STEP, OMFP fluorogenic substrate, fluorescence. inhibition, % at 20 µM. 360,000 tested, 0.25% active. AID 588621;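 active = inhibition at 20 µM, scaled per plate between control wells, above about 37%, limit read from the data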;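 also: 0% = DMSO with enzyme and substrate and 100% = substrate only without enzyme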
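Material: STEP (striatal-enriched tyrosine phosphatase) enzyme, cell-free | Medium: 50 mM Bis-Tris pH 6.0 with 2.5 mM DTT and 0.005% Tween 20 | Read-out: Percent inhibition scaled to no-enzyme and uninhibited-enzyme controls, plate-pattern corrected | Signal: Fluorescence read at 480 nm ex / 540 nm em | Times: 20 min reaction, room temperature, in the dark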
SUMO1 PPI mod – modulators of human SUMO1-mediated protein-protein interactions; P63165; SUMO1 binding to a labelled peptide, TR-FRET, 1 h; inhibition, % at 20 µM; 360,000 tested, 0.33% active; in the data active = inhibition above about 37%
Target sequence (P63165 whole entry, looked up): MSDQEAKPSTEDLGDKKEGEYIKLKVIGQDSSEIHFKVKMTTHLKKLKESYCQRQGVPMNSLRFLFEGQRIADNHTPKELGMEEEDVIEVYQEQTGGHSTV
Scp1 inh – Scp-1 (human) phosphatase inhibition; Q9GZU7; Recombinant Scp1, phosphopeptide, malachite green phosphate absorbance; 340,000 tested, 0.88% active; inhibition, % at 20 µM; AID 493091;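 active = inhibition above about 50% at 20 µM, limit read from the data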;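 also: plate controls were DMSO wells with enzyme for no effect and wells lacking enzyme for full effect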
Target sequence (Q9GZU7 76-261 limits assumed): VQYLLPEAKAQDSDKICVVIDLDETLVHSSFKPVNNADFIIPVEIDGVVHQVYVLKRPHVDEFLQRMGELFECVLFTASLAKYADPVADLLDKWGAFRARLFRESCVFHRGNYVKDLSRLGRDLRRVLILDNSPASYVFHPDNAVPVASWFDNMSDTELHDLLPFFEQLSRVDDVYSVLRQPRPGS
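Incubation: 45 min enzyme reaction at room temperature / System: truncated SCP-1 phosphatase (76-261aa) / Reagent: Phospho 17-mer peptide substrate / Buffer or medium: Acidic Tris acetate buffer with magnesium and detergent / Signal: absorbance at 630 nm / Doses: one concentration, 20 µM, with 1.0% DMSO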
DSG3 Ab inh – human desmoglein-3 autoantibody binding inhibition; P32926; DSG3-coupled beads, scFv-anti-DSG3-GFP binding, flow cytometry; active compounds read low; binding (percent of control), % at 10 µM; 310,000 tested, 0.48% active; AID 588358;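 active = binding more than 3 SD below its plate's average and above zero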;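 also: hits lower antibody fragment binding to DSG3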
LMPTP block – LMPTP (human) inhibition | AID 651560 | inhibition, % at 20 µM | recombinant LMPTP-A, OMFP fluorogenic substrate, fluorescence intensity | P24666 | 360,000 tested, 0.22% active;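 active = compounds that cut the enzyme signal by at least half of the control window in the single-dose screen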;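 also: plate controls were DMSO wells with enzyme plus substrate for no effect and substrate without enzyme for full effect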
Target sequence (P24666 whole entry, looked up): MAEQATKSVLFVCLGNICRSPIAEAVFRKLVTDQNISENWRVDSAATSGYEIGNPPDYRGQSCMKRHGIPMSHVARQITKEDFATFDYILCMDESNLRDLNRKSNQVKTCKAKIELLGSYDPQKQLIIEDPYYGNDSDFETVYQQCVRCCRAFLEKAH
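test system = LMPTP-A | amount = 0.625 nM LMPTP-A final | reagent = fluorogenic phosphatase substrate OMFP at 400 µM final | incubation = 50 min at room temperature | benchmarks = no-enzyme low control, uninhibited high control | medium = Bis-Tris pH 6.0, DTT, detergent | signal = fluorescence intensity of OMFP turnover product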
An asterisk follows results filed as active; . = no result given.

SMILES | STEP block | SUMO1 PPI mod | Scp1 inh | DSG3 Ab inh | LMPTP block
CC1=C(C#N)c2nc(N)c(C#N)c(C)c2/C1=C\c1ccc(OCC(=O)O)c(Cl)c1 | 1.0 | 37.4* | 2.5 | 87.0 | 31.5
CN(C(=O)COC(=O)c1cccc(Cl)c1)C1CCS(=O)(=O)C1 (stereo not given) | -2.5 | -2.8 | -2.2 | 104.6 | -1.9
CC1(C(=O)Nc2cccc(C#N)c2)CCN1C(=O)C/C=C/c1ccccc1 (stereo not given) | 3.5 | 1.7 | . | . | 0.6
CCCn1cnc2c(sc3nc4c(cc32)CSC(C)(C)C4)c1=O | -1.7 | 1.6 | 23.4 | . | -0.9
O=C(O)c1cccc2c1C(=O)c1ccccc1C2=O | -5.3 | -25.9 | 3.5 | 109.0 | -0.8
O=C(O)CC(C(=O)O)N1C(=O)/C(=C/c2ccc(-c3nc4ccccc4s3)o2)SC1=S (stereo not given) | 62.7* | 87.4* | 80.2* | 102.3 | 30.6
Cn1c(=O)n(C)c2cc(N3CCOCC3)c(NC(=O)c3ccc(F)cc3)cc21 | -1.9 | 48.8* | -2.2 | 99.7 | -1.3
COc1ccc(-n2c(SCC(=O)Nc3nccs3)nnc2-c2ccc(Cl)cc2)cc1 | -1.2 | -5.8 | -5.2 | -1.0* | 0.5
C=CCCC(=O)Nc1nc(C)c(-c2csc(Nc3cccc(OC)c3)n2)s1 | 0.1 | 77.9* | 6.1 | 104.8 | -1.4
N/C(=N\OC(=O)c1ccc(OCC(F)(F)F)nc1)c1ccc(Cl)cc1 | 1.0 | 8.5 | -9.5 | 99.7 | -1.9
CCC(=O)c1cn(CC(=O)Nc2cccc(C)c2C)c2ccccc12 | -0.2 | 2.2 | -5.2 | 95.3 | -2.1
O=C(COc1ccc(C(=S)N2CCOCC2)cc1Cl)Nc1ccccc1Cl | 3.6 | 0.6 | -8.3 | 83.0* | 2.1
COc1cc2cnc(-c3ccccc3)c(-c3ccc(C(F)(F)F)cc3)c2cc1OC | -3.5 | 9.4 | 18.1 | 95.2 | 2.7
O=C(N/N=C1\C(=O)c2cccc3cccc1c23)c1ccc(O)cc1 | 10.1 | 41.3* | 23.9 | 91.1 | 16.9
CC(=O)OC[C@]1(OC(C)=O)C[C@@]23CC[C@H]4[C@@](C)(CCC[C@@]4(C)C(=O)O)[C@@H]2CC[C@@H]1C3 | -1.0 | 9.9 | -6.2 | 99.1 | 20.4
O=C(O)c1ccc(-c2ccc(/C=C3\NC(=O)N(Cc4ccc(Cl)cc4)C3=O)o2)cc1 | 2.5 | 19.1 | 42.1 | 94.1 | 6.1
CN1C(C(=O)NCc2cccc(Br)c2)CC2Cn3c(nc4cc5ccccc5cc43)C21 (stereo not given) | 4.1 | -12.8 | -4.9 | 90.5* | 0.2
O=C(Nc1ccc(S(=O)(=O)NC2=NCCCCC2)cc1)C1COc2ccccc2O1 (stereo not given) | 1.1 | -2.7 | 0.2 | 89.5 | -0.4
CC1(C)C[C@H]2C3=CCC4[C@@]5(C)CC[C@H](O)[C@](C)(CO)C5CC[C@@]4(C)[C@]3(C)C[C@H]3O[C@@H]1[C@H](O)[C@]32CO (stereo not given in full) | -2.6 | 47.3* | -4.4 | 88.1 | -0.6
CCC(C)n1c(NC(=O)c2ccccc2)c(C#N)c2nc3ccccc3nc21 (stereo not given) | 2.9 | 43.0* | -1.8 | . | 16.1
COc1cc(/C=C2\SC(=O)N(CC(=O)Nc3ccc(C)cc3)C2=O)cc(Cl)c1OCC(=O)O | 98.3* | 46.5* | 25.5 | 103.7 | 83.6*
O=c1c2ccccc2sn1-c1cc(S(=O)(=O)N2CCOCC2)ccc1N1CCOCC1 | 8.5 | 4.7 | 94.1* | 25.6* | -1.3
CCn1cc(C(=O)O)c(=O)c2cnc(N3CCN(C(=S)NC(=O)c4ccc(OC)cc4)CC3)nc21 | 10.1 | 6.6 | -4.7 | 97.3 | 65.3*
O=C(COC(=O)c1ccc(-c2cnc3ccccc3n2)cc1)c1ccccc1 | -1.8 | 40.6* | -10.5 | 97.2 | -1.5
C/C(=N\NC(=O)c1ccc(NS(=O)(=O)c2cccs2)cc1)c1ccc(O)cc1O | -1.1 | 17.6 | -18.8 | 106.9 | -0.1
SMILES | STEP block | SUMO1 PPI mod | Scp1 inh | DSG3 Ab inh | LMPTP block
C=CCc1cc(C=Nc2ccc(N3CCOCC3)cc2)cc(OCC)c1O | -0.1 | 0.3 | -4.5 | 111.5 | -0.4
Cc1ccc(CN2CC(C(=O)NC(c3nc4ccccc4[nH]3)C(C)C)CC2=O)cc1 (stereo not given) | 0.0 | 0.1 | -0.1 | 84.0 | -0.6
O=C(CSc1ncnc2c1oc1ccccc12)Nc1nc2ccccc2s1 | 0.6 | -5.1 | -9.1 | 100.0 | 0.0
Cc1cc(C)n(-c2ccc(C(=O)Nc3nc4ccccc4s3)cc2)n1 | -0.6 | 6.0 | -1.9 | 107.8 | -2.2
Cc1ccc(NC(=O)CN2C(=O)S/C(=C/c3ccc(-c4cccc(C(=O)O)c4)o3)C2=O)cc1 | 40.5* | 17.1 | 64.9* | 101.2 | 64.2*
O=C(NCCCN1CCOCC1)c1sc2cc([N+](=O)[O-])ccc2c1Cl | 93.4* | -25.8 | -1.0 | 104.4 | 3.1
CCn1c(SCC(=O)Nc2ccc(C)cc2)nnc1-c1ccc(O)cc1 | -1.4 | 43.5* | 19.0 | 89.3 | -2.3
O=C(NCCCCCCNC(=O)OCc1ccccc1)OCc1ccccc1 | -2.8 | -1.1 | 8.0 | 6.8* | -1.6
Cc1ccc(O)c(NC(=O)CSc2ccc(Cl)cc2)c1 | 0.5 | -0.9 | 6.2 | 3.0* | 0.3
O=C(/C=C/c1cccc(F)c1)OCC(=O)N1CCCc2ccccc21 | 0.1 | -13.8 | -8.9 | 106.2 | 0.8
O=c1nc2c(-c3cccc(Br)c3)n[nH]n2c2ccccc12 | -1.7 | 45.0* | 6.3 | 115.7 | 6.3
Cc1cc(Cl)ccc1NC(=S)NCCC(c1ccccc1)c1ccccc1 | -0.8 | -0.3 | -6.2 | . | 3.8
CC1=[N+](C)c2c(ccc3cccnc23)C1(C)C | -0.3 | 4.0 | -1.4 | 79.2* | 5.2
O=C1CCCN1CCCNc1nc(NCc2cccs2)nc2ccsc12 | 0.9 | 0.7 | . | . | 74.0*
COc1ccc(C2CC3(CC(C)(C)NC(SC)=N3)Oc3cc(O)cc(C)c32)cc1 (stereo not given) | -0.1 | -1.0 | 11.9 | 107.1 | 0.0
C=C1CCN(C(CC(C)C)C(=O)OC)S(=O)(=O)c2ccccc21 (stereo not given) | -2.4 | -3.0 | 0.8 | . | 0.0
CC1(C)CC(=O)C(Sc2ccc(Br)cc2)=C(O)C1 | -0.3 | -7.9 | -6.9 | 113.7 | -2.1
O=[N+]([O-])c1cc(CN2CCCC2)c2cccnc2c1O | 9.0 | 1.2 | 35.2 | 91.8 | 73.8*
COC(=O)c1ccc(OC)cc1OCC(=O)N1CCN(c2ccc(F)cc2)CC1 | -3.6 | -2.3 | -5.5 | . | -1.9
CC(C)Oc1ccc(-c2nc(NCC3CCCO3)c3ccccc3n2)cc1 (stereo not given) | 0.1 | 4.0 | -4.3 | 113.6 | 50.9*
O=C1CC(=O)Nc2cc(S(=O)(=O)Nc3ccc(Cl)c(C(F)(F)F)c3)ccc2N1 | 4.8 | 2.2 | -7.9 | 95.5 | 1.6
O=C(c1ccc(F)cc1)N1CCN=C1c1ccccc1 | -1.6 | -2.1 | 9.2 | 95.1 | -1.8
